# AI-2 QS mod – Vibrio harveyi AI-2 quorum sensing modulators, primary screen, JMH597 strain, luminescence/OD600 ratio; hit rate 0.4% among 300,000; AID 2094, 2009; activity change, % at 7.5 µM; Vibrio harveyi JMH597 AI-2 luminescence/OD600 ratio, 9 h; active compounds read low; strain lacks LuxN and CqsS sensors; 0 = neutral-control median; in the data active = activity change below about -75%, passing the limit was not always enough; inconclusive = no clear call, values can overlap the other calls;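 note: luminescence divided by OD600 gain over 9 h not by final OD600 alone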
# HIF act – HIF pathway transcriptional activators, primary screen, cell-based, U2OS HRE-luciferase, luminescence; U2OS HRE-luciferase reporter; normalized: DMSO 0%, desferrioxamine 100%; activation, % at 7.5 µM (by protocol); hit rate 0.32% among 300,000; AID 1910, 2009;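 active = mean activation of at least 10% of the iron chelator positive control signal, with at least half of replicates also reaching 10%; inconclusive = mean and replicate majority disagree about reaching 10%; inactive = mean and most replicates under 10%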
# ARNT TACC3 PPI – disruptors of ARNT/TACC3 protein interaction, primary screen, biochemical, AlphaScreen, single concentration; AlphaScreen His-ARNT PAS-B/GST-TACC3 binding, luminescence; TACC3 fragment carries E629A point mutation; Transforming acidic coiled-coil-containing protein 3 (Homo sapiens), Q9Y6A5; inhibition, % at 9.99 µM; hit rate 0.66% among 390,000;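 active = mean inhibition of replicates at least 50% and at least half of replicates each reaching 50%; inconclusive = half or more replicates reach 50% but mean below 50%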
# T cruzi repl – inhibitors of intracellular T. cruzi growth, primary screen, luminescence, NIH3T3 host cells. T. cruzi beta-gal in NIH3T3, 90 h. inhibition, % (test concentration not listed). hit rate 1.4% among 300,000;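 active = mean inhibition across valid replicates above about 55%, limit read from the data; inconclusive = mean below that limit but half or more replicates reach it; inactive = mean below it, under half of replicates reach it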;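 note: signal also drops with host cell toxicity which is not excluded here; higher percent means less beta-gal luminescence so fewer parasites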
#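 System: mouse NIH/3T3 fibroblasts infected with β-gal-expressing T. cruzi Tulahuen C4 / Input: NIH/3T3 cells, 5,000 per well / Buffer or medium: Low-serum DMEM with 2% FBS / Probe or stimulus: 5000 reporter trypomastigotes per well / Schedule: ≥90 h infection period, 3 h prior cell attachment / Measured by: GalScreen luminescence, 60 min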
# ARNT Alpha ctr-1 – AlphaScreen signal interference compounds, dose response, artefact control for ARNT-TACC3 interaction inhibitor project, biochemical, luminescence, cherry-pick; AC50, µM (doses to about 68 µM); His-ARNT PASB-GST AlphaScreen artifact counter-screen; shares compounds with ARNT TACC3 PPI; AID 651705, 2012; hit rate 50% among 1,200;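 active = every separate test run was called active for a drop in luminescence, with AC50 within twice the top valid dose, actives reach about 71 µM in these data; inconclusive = the separate test runs disagree in their calls; inactive = all runs inactive, including signal change in the wrong direction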
# ARNT Alpha ctr-2 – AlphaScreen signal interference by compounds, dose response, artefact control for ARNT/TACC3 disruptor project, biochemical, dual-tagged ARNT, dry powder; Dual-tagged His-ARNT PASB-GST AlphaScreen artifact counter-screen; hit rate 70% among 45; shares compounds with ARNT TACC3 PPI; AC50, µM; AID 720564, 2013;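 active = luminescence drop, with half-maximal potency fitted within twice the sample's top valid dose, cut at about 70 µM in these data; inactive = the rest, including signal moving the wrong way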
# Numbers stand for hits; i = inactive; ? = inconclusive; nt = not tested or not shown. Sampled rows, rich in hits. Any-hit rate of the full collection: about 2%.
SMILES,AI-2 QS mod,HIF act,ARNT TACC3 PPI,T cruzi repl,ARNT Alpha ctr-1,others
CCOC(=O)C1=C(N)Oc2ccc3ccccc3c2C1c1ccc(O)cc1 (stereo not given),i,i,i,i,nt,
Cc1ccc(C2(C)NC(=O)N(CC(=O)Nc3nc(-c4ccccn4)cs3)C2=O)cc1 (stereo not given),i,i,54,?,33µM,
Cc1noc(C)c1NC(=O)Nc1ccc2c(c1)C(=O)N([C@@H](C)CO)C[C@H](C)[C@@H](CN(C)Cc1ccccc1)OCCCC[C@H](C)O2,nt,nt,i,nt,nt,
CCOc1ccc(NC(=S)Nc2cccc3cnccc23)cc1,i,i,i,i,nt,
O=C(CSc1cccc2cccnc12)N1CCCC1,i,i,87,61,10µM,
COc1cccc(/C=N/NC(=O)CNC(=O)c2ccc3c(c2)OCCO3)c1O,i,i,i,i,nt,
C[C@@H]1CN([C@@H](C)CO)C(=O)c2cccc(NC(=O)C3CC3)c2O[C@H]1CN(C)C,nt,nt,i,nt,nt,
Oc1ccccc1C(Nc1nccs1)c1ccc2cccnc2c1O (stereo not given),?,21,61,63,12µM,
CCOC(=O)c1cnc(Nc2nc3ccccc3o2)nc1CN1CCN(C)CC1,nt,nt,55,nt,41µM,
C[C@@H]1CCCCO[C@H](CN(C)Cc2ccncc2)[C@@H](C)CN([C@@H](C)CO)C(=O)c2cc(NC(=O)Nc3cccc4ccccc34)ccc2O1,nt,nt,i,nt,nt,
COc1ccc(Cc2noc(CN3CCC(c4ccncc4)CC3)n2)cc1OC,i,i,i,i,nt,
C[C@H](Nc1nc(-c2ccccn2)nnc1-c1ccccc1)C1CCCCC1,nt,nt,nt,nt,2.6µM,
CN(C)C(=O)c1ccc(-c2ccc3c(c2)[C@H]2[C@H](CCN2C(=O)c2ccccc2F)[C@H](CO)N3)cc1,nt,nt,i,nt,nt,
COCc1cc(C)nc(OCC(=O)N/N=C/c2cccc(OC)c2)c1C#N,i,i,i,i,nt,
COc1cccc(C(=O)C2CCCN(Cc3cccc(OCCO)c3)C2)c1 (stereo not given),i,i,i,i,nt,
N#Cc1cccc(-c2ccc([C@H]3[C@H]4CN(C(=O)Nc5ccc(F)cc5)CCCCN4[C@H]3CO)cc2)c1,nt,nt,i,nt,nt,
OCC1CCN(Cc2ccc(O)c3ncccc23)CC1,nt,nt,nt,nt,0.41µM,
COC(=O)C1=COC(C)C2CN3CCc4c([nH]c5cc(OC)c(OC)cc45)C3CC12 (stereo not given),i,i,63,i,71µM,
C[C@@H]1CN([C@H](C)CO)C(=O)c2cccc(NC(=O)Nc3ccc4c(c3)OCO4)c2O[C@H]1CN(C)Cc1ccc(-c2ccccc2)cc1,nt,nt,i,nt,nt,
CO[C@@H]1CN(C)C(=O)c2ccc(NC(=O)c3ccccn3)cc2OC[C@@H](C)N(C(=O)C2CC2)C[C@H]1C,nt,nt,57,nt,32µM,
COc1ccc(N(C(C)=O)c2nc3ccccc3[nH]2)cc1,i,i,53,i,i,
CN1CCN(C2CCN(Cc3ccc(O)c4ncccc34)CC2)CC1,nt,nt,65,nt,14µM,
CCCNC(=O)N(C)C[C@H]1Oc2cc(C#Cc3ccccn3)ccc2S(=O)(=O)N([C@@H](C)CO)C[C@@H]1C,nt,nt,i,nt,nt,
Cc1ccc(S(=O)(=O)NC(=O)c2cc(C)n(CCCn3ccnc3)c2C)cc1,i,i,53,i,i,
CC1(c2ccccc2)NC(=O)N(CC(=O)Nc2nc(-c3ccccn3)cs2)C1=O (stereo not given),i,i,61,i,56µM,
SMILES,AI-2 QS mod,HIF act,ARNT TACC3 PPI,T cruzi repl,ARNT Alpha ctr-1,others
N#CCC(=O)N/N=C\c1ccccc1OC/C=C/c1ccccc1,i,i,64,i,55µM,
CCc1ccc2c(c1)C1(NN=C(c3ccc(C)cc3)S1)C(=O)N2 (stereo not given),i,i,61,?,2.8µM,
O=C(O)c1cn[nH]c1-n1cnnn1,i,i,61,i,i,
CC(=O)Nc1sc(N/N=C/c2ccccc2)nc1-c1ccc(C)cc1,i,i,i,i,nt,
N#Cc1ccc(C(=O)Nc2nnc(-c3ccco3)o2)cc1,i,i,40,i,i,
COc1ccc(C(=O)Nc2nc3ccccc3[nH]2)cc1,i,i,i,i,nt,
O=C1C=C(c2ccccc2)C[C@H](c2cccs2)[C@H]1n1nnc([N+](=O)[O-])n1,i,i,i,i,nt,
c1ccc(N2CCN(c3ccc4nncn4n3)CC2)nc1,i,i,i,i,nt,
Oc1ccc(CN2CCN(Cc3ccccc3)CC2)c2cccnc12,i,11,65,64,6µM,
C[C@@H]1CCCCO[C@@H](CN(C)Cc2ccccc2)[C@H](C)CN([C@H](C)CO)C(=O)c2cc(NC(=O)C3CCCCC3)ccc2O1,nt,nt,i,nt,nt,
CCCN1C[C@H](C)[C@@H](OC)CN(C)C(=O)c2cc(NC(=O)c3ccccc3F)ccc2OC[C@H]1C,nt,nt,i,nt,nt,
C[C@@H]1CN([C@@H](C)CO)C(=O)c2cccc(NS(=O)(=O)c3ccccc3)c2O[C@H]1CN(C)CC1CCCCC1,nt,nt,i,nt,nt,
COc1cc(O)ccc1/C=N/NC(=O)c1ccc([N+](=O)[O-])cc1,i,i,i,i,nt,
C[C@@H](Nc1nc(-c2ccccn2)nnc1-c1ccccc1)C1CCCCC1,nt,nt,nt,nt,4.3µM,
C=CCNc1nnc(-c2ccncc2)s1,i,i,i,i,nt,
Cc1cc(C)c(S(=O)(=O)N2CCOC2CNC(=O)C(=O)NCCCn2ccnc2)c(C)c1 (stereo not given),i,i,63,i,42µM,
Cc1nc(C)c(C(=O)N/N=C/c2c[nH]c3ccccc23)s1,i,i,i,i,nt,
Cc1nnc(-c2ccccc2)c(=O)n1/N=C/c1c(O)ccc2ccccc12,i,69,62,65,64µM,
Cc1cc(C(=O)Nc2cccc3c2O[C@H](CN(C)C(=O)Nc2ccc4c(c2)OCO4)[C@H](C)CN([C@@H](C)CO)C3=O)n(C)n1,nt,nt,i,nt,nt,
Clc1ccc(SCc2cc(N3CCOCC3)nc(-c3ccccn3)n2)cc1,i,i,60,60,i,
Oc1ccc(CNC2CCc3ccccc32)c2cccnc12 (stereo not given),nt,nt,nt,nt,3.2µM,
COc1ccc(CN(C)C[C@@H]2Oc3ccc(NC(=O)C4CC4)cc3C(=O)N([C@@H](C)CO)C[C@@H]2C)cc1,nt,nt,i,nt,nt,
Cc1ccc(S(=O)(=O)CCc2nnc(NC(=O)c3ccccc3)s2)cc1,nt,nt,nt,nt,nt,ARNT Alpha ctr-2=i
O=C(Nc1nnc(-c2ccc(F)cc2)o1)c1ccco1,i,i,42,i,i,
NS(=O)(=O)c1ccc(CCNC(=O)CC(NC(=O)c2ccccc2Cl)c2ccccc2)cc1 (stereo not given),i,i,i,i,nt,
C[C@H]1CN([C@@H](C)CO)C(=O)c2cc(NS(=O)(=O)c3cn(C)cn3)ccc2O[C@@H]1CN(C)Cc1ccc(C(=O)O)cc1,nt,nt,i,nt,nt,
CCCC(=O)NC(c1ccco1)c1cc([N+](=O)[O-])c2cccnc2c1O (stereo not given),i,i,59,i,30µM,
CSc1ccccc1NC(=O)CN(C)C(=O)COc1cccc2cccnc12,nt,nt,67,nt,69µM,

# Screening data from PubChem.
